Measurements reported in ChEMBL document CHEMBL4024746, “Nonpyrogenic Molecular Adjuvants Based on norAbu-Muramyldipeptide and norAbu-Glucosaminyl Muramyldipeptide: Synthesis, Molecular Mechanisms of Action, and Biological Activities in Vitro and in Vivo” (J Med Chem, 2017).
The source made the active and inactive calls. The rule behind the calls is not given here.

Key:
[1] = molecular target: Nucleotide-binding oligomerization domain-containing protein 2 (Homo sapiens) (UniProt Q9HC29); experiment: Agonist activity at human NOD2 receptor expressed in mouse Raw-Blue reporter cells at 10 uM after 48 hrs by SEAP reporter gene assay; assay type: cell-based
Summary of the method: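 RAW 264.7-derived RAW-Blue cells carrying an NF-κB/AP-1-inducible SEAP reporter, exposed to compounds at 10 μM for 48 h. Colorimetric SEAP read-out at 650 nm. MDP serves as positive control. ANOVA with Dunnett's test versus untreated cells and versus MDP.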

Oryctolagus cuniculus [2] = experiment: Pyrogenic activity in Chinchilla rabbit assessed as change in maximum body temperature at 100 nmol/kg, iv using micellar foemulation measured at 30 mins time intervals; assay type: toxicity, organism-based; conditions: in vivo, 0.5 h
Summary of the method: (§1)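 Standard rabbit pyrogenicity test, three animals per group, iv or modified sc application of free (micellar) or liposomal formulations. Maximum temperature rise (+ΔTmax) summed per group; sum below 1.1 °C classed as nonpyrogenic. Temperature followed a further 24 h for delayed pyrogenicity.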

[3] = Solubility of the compound in PBS; assay type: physicochemical; conditions: buffer
[4] = molecular target: NACHT, LRR and PYD domains-containing protein 3 (Homo sapiens, UniProt Q96P20); experiment: Agonist activity at NLRP3 in human […] cells assessed as induction of LPS-induced IL-1beta secretion by HEK-Blue reporter cell based assay
Summary of the method: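 THP1-Null cells stimulated with compounds; mature IL-1β released is detected with HEK-Blue IL-1β cells through SEAP reporter activity in the supernatant, read colorimetrically with QUANTI-Blue. ATP serves as positive standard. Untreated HEK-Blue IL-1β cells serve as negative control; comparison by ANOVA with Dunnett's test.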

Mus musculus [5] = experiment: Immuno-stimulatory activity in ICR mouse assessed as induction of GM-progenitor cell proliferation in serum at […], sc using liposomal formulation measured after 6 hrs; assay type: functional, organism-based
Summary of the method: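 Female ICR mice, 3 months old, four per group, given liposomal preparations sc at 100 nmol per dose in 200 μL. Serum collected 6 h later and added to cultured granulocyte–monocyte progenitors. GM-CFU colonies counted, with serum-free cells as baseline. Dunnett's test is used versus the infusion-solution control.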

[6] = molecular target: Nucleotide-binding oligomerization domain-containing protein 2 (Homo sapiens) (UniProt Q9HC29); experiment: Agonist activity at human NOD2 receptor expressed in mouse Raw-Blue reporter cells at 10 uM after 48 hrs in presence of gefitinib by SEAP reporter gene assay; assay type: cell-based
Oryctolagus cuniculus [7] = experiment: Pyrogenic activity in New Zealand albino rabbit assessed as change in maximum body temperature at 100 nmol/kg, sc using liposomal formulation measured at 30 mins time intervals for 9 to 24 hrs (reference value: 0.2 degC); assay type: toxicity, organism-based; conditions: in vivo; summary of the method: as §1
[8] = Solubility of the compound in DMSO; assay type: physicochemical
[9] = molecular target: Nucleotide-binding oligomerization domain-containing protein 2 (Homo sapiens) (UniProt Q9HC29); experiment: Agonist activity at human NOD2 receptor expressed in mouse Raw-Blue reporter cells at 10 uM after 24 hrs in presence of GSK717 by SEAP reporter gene assay
[10] = molecular target: T1, Nucleotide-binding oligomerization domain-containing protein 1 (Homo sapiens) (UniProt Q9Y239); experiment: Agonist activity at human NOD1 receptor expressed in HEK-Blue reporter cells at 10 uM after 48 hrs by SEAP reporter gene assay; assay type: cell-based
T1 sequence (whole entry): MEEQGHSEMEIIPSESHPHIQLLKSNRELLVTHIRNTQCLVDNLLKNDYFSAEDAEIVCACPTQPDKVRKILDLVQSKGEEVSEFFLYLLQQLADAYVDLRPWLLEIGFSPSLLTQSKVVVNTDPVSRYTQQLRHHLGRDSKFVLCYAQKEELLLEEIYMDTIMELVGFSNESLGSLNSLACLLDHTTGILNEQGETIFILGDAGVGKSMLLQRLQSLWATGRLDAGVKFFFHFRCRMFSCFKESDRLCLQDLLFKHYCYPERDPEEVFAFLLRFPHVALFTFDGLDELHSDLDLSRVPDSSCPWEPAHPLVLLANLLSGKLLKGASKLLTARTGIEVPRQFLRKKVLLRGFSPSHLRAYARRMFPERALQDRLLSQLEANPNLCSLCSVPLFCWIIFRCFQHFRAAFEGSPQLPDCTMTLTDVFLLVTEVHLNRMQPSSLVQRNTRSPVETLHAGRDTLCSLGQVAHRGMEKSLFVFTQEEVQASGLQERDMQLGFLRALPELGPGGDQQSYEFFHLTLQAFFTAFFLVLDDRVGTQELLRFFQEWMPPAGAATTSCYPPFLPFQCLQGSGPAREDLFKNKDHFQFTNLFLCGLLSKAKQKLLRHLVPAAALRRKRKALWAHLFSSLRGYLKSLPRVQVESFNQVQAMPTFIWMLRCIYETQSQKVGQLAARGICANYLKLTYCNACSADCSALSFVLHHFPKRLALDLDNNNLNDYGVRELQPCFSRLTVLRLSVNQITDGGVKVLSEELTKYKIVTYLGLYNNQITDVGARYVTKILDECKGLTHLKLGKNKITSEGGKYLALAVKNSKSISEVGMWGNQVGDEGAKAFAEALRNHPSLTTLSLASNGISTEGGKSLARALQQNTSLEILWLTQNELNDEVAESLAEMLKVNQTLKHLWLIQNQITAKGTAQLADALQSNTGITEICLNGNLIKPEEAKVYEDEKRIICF
Summary of the method: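 HEK293 cells cotransfected with human NOD1 and an NF-κB/AP-1-inducible SEAP reporter, exposed to compounds at 10 μM for 48 h. SEAP is read at 650 nm with QUANTI-Blue. Diaminopimelic acid derivatives serve as NOD1 positive controls. Dunnett's test is used versus untreated cells.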

Oryctolagus cuniculus [11] = experiment: Toxicity in Chinchilla rabbit assessed as necrosis at site of application at 100 nmol/kg, iv using micellar formulation measured up to 2 months post dose; assay type: organism-based; conditions: in vivo
[12] = Solubility of the compound in ethanol; assay type: physicochemical
Oryctolagus cuniculus [13] = experiment: Toxicity in New Zealand albino rabbit assessed as skin irritation at 100 nmol/kg, sc using liposomal formulation measured up to 2 months post dose; assay type: organism-based; conditions: in vivo
Oryctolagus cuniculus [14] = experiment: Toxicity in Chinchilla rabbit assessed as skin irritation at 100 nmol/kg, iv using micellar formulation measured up to 2 months post dose; assay type: organism-based; conditions: in vivo
Oryctolagus cuniculus [15] = experiment: Toxicity in Chinchilla rabbit assessed as behavioral changes at 100 nmol/kg, iv using micellar formulation measured up to 2 months post dose; assay type: organism-based; conditions: in vivo
Oryctolagus cuniculus [16] = experiment: Toxicity in New Zealand albino rabbit assessed as necrosis at site of application at 100 nmol/kg, sc using liposomal formulation measured up to 2 months post dose; assay type: organism-based; conditions: in vivo
Oryctolagus cuniculus [17] = experiment: Toxicity in New Zealand albino rabbit assessed as weight loss at 100 nmol/kg, sc using liposomal formulation measured up to 2 months post dose; assay type: organism-based; conditions: in vivo
Oryctolagus cuniculus [18] = experiment: Toxicity in New Zealand albino rabbit assessed as behavioral changes at 100 nmol/kg, sc using liposomal formulation measured up to 2 months post dose; assay type: organism-based; conditions: in vivo
Oryctolagus cuniculus [19] = experiment: Toxicity in Chinchilla rabbit assessed as weight loss at 100 nmol/kg, iv using micellar formulation measured up to 2 months post dose; assay type: organism-based; conditions: in vivo
Oryctolagus cuniculus [20] = experiment: Pyrogenic activity in New Zealand albino rabbit assessed as change in maximum body temperature at 25 ug/kg, sc using liposomal formulation measured at 30 mins time intervals for 9 to 24 hrs (reference value: 0.2 degC); assay type: organism-based; conditions: in vivo, 0.025 mg/kg
Mus musculus [21] = experiment: Adjuvant activity in OspA immunized BALB/c mouse assessed as induction of total Ig antibody production administered id loaded in rOspA proteoliposomes measured 14 days after boost immunization by ELISA; assay type: functional
Summary of the method: (§2)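 Female BALB/c mice, 6−8 weeks, five per group, immunized id with His-tagged rOspA (endotoxin below 2.5 EU/mg) on metallochelation liposomes (EPC/POPG/DOGS-NTA-Ni/adjuvant 71:19:5:5), 20 μg rOspA per dose; boost 14 days after prime. Pooled sera taken 14 days post-boost, run in duplicate by ELISA on 100 ng/well tag-free rOspA, diluted 1:1000–1:32000; reported as mean OD490 ± SD at 1:8000.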

Mus musculus [22] = experiment: Toxicity in BALB/c mouse assessed as local reactions at site of drug application administered id loaded in rOspA proteoliposomes; conditions: in vivo, other
Summary of the method: (§3)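 Female BALB/c mice immunized id with rOspA metallochelation proteoliposomes carrying the adjuvant, prime and boost 14 days apart; injection sites inspected for irritation or local reactions.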

Mus musculus [23] = experiment: Toxicity in BALB/c mouse assessed as irritation at site of drug application administered id loaded in rOspA proteoliposomes; conditions: in vivo, other; summary of the method: as §3
Mus musculus [24] = experiment: Adjuvant activity in OspA immunized BALB/c mouse assessed as induction of total IgG1 antibody production administered id loaded in rOspA proteoliposomes measured 14 days after boost immunization by ELISA; assay type: functional; summary of the method: as §2
Mus musculus [25] = experiment: Adjuvant activity in OspA immunized BALB/c mouse assessed as induction of total IgG2a antibody production administered id loaded in rOspA proteoliposomes measured 14 days after boost immunization by ELISA; assay type: functional; summary of the method: as §2

Nucleotide-binding oligomerization domain-containing protein 2 (Homo sapiens), sequence (Q9HC29 whole entry, the tested form may be a part): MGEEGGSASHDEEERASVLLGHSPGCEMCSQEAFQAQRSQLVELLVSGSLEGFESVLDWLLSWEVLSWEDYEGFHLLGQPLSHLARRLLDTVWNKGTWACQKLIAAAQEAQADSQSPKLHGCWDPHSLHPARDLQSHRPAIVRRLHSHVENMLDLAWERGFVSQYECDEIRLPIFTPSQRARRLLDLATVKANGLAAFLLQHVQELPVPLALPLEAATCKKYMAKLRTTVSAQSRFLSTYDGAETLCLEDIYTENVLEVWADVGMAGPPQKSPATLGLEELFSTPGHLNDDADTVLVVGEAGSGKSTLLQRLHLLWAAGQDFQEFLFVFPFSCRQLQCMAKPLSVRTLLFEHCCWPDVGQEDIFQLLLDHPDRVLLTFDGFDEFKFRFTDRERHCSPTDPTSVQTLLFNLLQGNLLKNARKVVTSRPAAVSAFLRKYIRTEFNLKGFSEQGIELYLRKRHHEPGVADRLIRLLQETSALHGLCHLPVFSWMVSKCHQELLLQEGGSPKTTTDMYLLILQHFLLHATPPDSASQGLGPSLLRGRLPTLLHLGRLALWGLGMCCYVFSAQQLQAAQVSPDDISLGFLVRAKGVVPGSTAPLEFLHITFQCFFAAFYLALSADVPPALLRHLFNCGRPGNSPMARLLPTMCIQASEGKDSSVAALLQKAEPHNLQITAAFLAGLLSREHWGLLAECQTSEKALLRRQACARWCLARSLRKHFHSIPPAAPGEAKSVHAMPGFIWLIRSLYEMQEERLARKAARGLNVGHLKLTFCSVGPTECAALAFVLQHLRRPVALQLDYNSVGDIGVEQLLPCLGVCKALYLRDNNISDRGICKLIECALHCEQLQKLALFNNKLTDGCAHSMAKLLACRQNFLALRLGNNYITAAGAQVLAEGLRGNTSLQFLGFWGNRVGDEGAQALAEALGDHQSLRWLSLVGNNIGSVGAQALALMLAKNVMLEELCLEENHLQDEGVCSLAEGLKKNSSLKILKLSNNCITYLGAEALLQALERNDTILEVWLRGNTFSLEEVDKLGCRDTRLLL
NACHT, LRR and PYD domains-containing protein 3, sequence (Q96P20 whole entry, the tested form may be a part): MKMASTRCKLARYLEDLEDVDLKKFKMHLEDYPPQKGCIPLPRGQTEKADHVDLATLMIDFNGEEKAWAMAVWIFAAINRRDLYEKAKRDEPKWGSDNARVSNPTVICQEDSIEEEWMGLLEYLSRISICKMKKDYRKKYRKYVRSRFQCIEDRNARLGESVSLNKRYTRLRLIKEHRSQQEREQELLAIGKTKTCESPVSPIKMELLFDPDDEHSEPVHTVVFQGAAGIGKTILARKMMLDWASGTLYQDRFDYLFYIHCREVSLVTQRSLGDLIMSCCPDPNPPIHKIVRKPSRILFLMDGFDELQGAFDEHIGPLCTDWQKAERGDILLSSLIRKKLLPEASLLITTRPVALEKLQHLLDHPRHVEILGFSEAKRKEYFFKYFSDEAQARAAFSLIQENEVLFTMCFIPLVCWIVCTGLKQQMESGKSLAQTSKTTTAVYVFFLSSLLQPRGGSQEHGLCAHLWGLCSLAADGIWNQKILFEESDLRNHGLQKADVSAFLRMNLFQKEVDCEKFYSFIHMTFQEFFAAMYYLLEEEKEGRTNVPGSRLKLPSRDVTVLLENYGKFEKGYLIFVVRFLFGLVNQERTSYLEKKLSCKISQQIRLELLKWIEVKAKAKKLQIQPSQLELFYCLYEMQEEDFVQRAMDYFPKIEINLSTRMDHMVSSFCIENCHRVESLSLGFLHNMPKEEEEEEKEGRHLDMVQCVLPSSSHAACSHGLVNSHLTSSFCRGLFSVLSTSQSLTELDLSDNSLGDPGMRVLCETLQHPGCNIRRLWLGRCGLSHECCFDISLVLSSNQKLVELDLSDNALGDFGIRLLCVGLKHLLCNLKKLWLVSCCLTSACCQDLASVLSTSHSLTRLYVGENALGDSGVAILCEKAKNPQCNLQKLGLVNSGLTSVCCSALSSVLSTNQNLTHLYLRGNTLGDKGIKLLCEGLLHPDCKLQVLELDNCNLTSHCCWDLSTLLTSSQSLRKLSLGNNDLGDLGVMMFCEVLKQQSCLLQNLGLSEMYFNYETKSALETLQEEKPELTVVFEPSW

Row | Activity [1] | Activity [4] | Activity [6] | Activity [9] | Activity [10] | SMILES | deltaT (Oryctolagus cuniculus [2]) [°C] | Activity (Mus musculus [5]) | deltaT (Oryctolagus cuniculus [7]) [°C] | Activity (Oryctolagus cuniculus [11]) | Activity (Oryctolagus cuniculus [13]) | Activity (Oryctolagus cuniculus [14]) | Activity (Oryctolagus cuniculus [15]) | Activity (Oryctolagus cuniculus [16]) | Activity (Oryctolagus cuniculus [17]) | Activity (Oryctolagus cuniculus [18]) | Activity (Oryctolagus cuniculus [19]) | Activity (Mus musculus [21]) | Activity (Mus musculus [22]) | Activity (Mus musculus [23]) | Activity (Mus musculus [24]) | further results
1 | Active | Active | inactive | inactive | inactive | CCCCCCCCCCCCCCC(CCCCCCCCCCCCCC)C(=O)N[C@H]1[C@H](O[C@H]2[C@H](OCC(=O)N[C@@H](CC)C(=O)N[C@H](CCC(=O)O)C(N)=O)[C@@H](NC(C)=O)C(O)O[C@@H]2CO)O[C@H](CO)[C@@H](O)[C@@H]1O (some centres not stated) | 0.7 | inactive | 0.5 | Non-Toxic | Non-Toxic | Non-Toxic | Non-Toxic | Non-Toxic | Non-Toxic | Non-Toxic | Non-Toxic |  |  |  |  | solubility [3]: Soluble; solubility [8]: Soluble; solubility [12]: Insoluble
2 | Active | Active | inactive | inactive | inactive | CC(=O)N[C@H]1C(O)O[C@H](CO)[C@@H](O)[C@@H]1O[C@H](C)C(=O)N[C@@H](C)C(=O)N[C@H](CCC(=O)O)C(N)=O (some centres not stated) [MURAMYL DIPEPTIDE] | 2.9 | Active |  |  |  |  |  |  |  |  |  | Active | Non-Toxic | Non-Toxic | Active | deltaT (Oryctolagus cuniculus [20]): 2.7 °C
3 | Active | Active | inactive | inactive | inactive | CCCCCCCCCCCCCCC(CCCCCCCCCCCCCC)C(=O)NCCCC[C@H](NC(=O)CC[C@@H](NC(=O)[C@H](CC)NC(=O)CO[C@H]1[C@H](O)[C@@H](CO)OC(O)[C@@H]1NC(C)=O)C(N)=O)C(=O)O (some centres not stated) | 0.7 | Active | 0.6 | Non-Toxic | Non-Toxic | Non-Toxic | Non-Toxic | Non-Toxic | Non-Toxic | Non-Toxic | Non-Toxic | Active | Non-Toxic | Non-Toxic | Active | Activity (Mus musculus [25]): Active
